Assay outcomes (PubChem)
This is a sample that favours compounds with a hit; in the whole collection about 3.9% have one here.
CHOP inh = blocks CHOP induction under ER stress. inhibition, % at 10 µM. hit rate 3.8% among 220,000. CHO-K1 CHOP-promoter luciferase, tunicamycin-induced, 15-18 h. AID 2732;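 active = compounds that reduced the stress-induced luciferase reporter signal by more than about 70% of percent inhibition, limit read from the data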;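 also: 0% = tunicamycin plus vehicle and 100% = wells without tunicamycin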
Gli-Sufu antag = blocks Gli-Sufu signaling in a luciferase reporter; Sufu-KO-LIGHT fibroblasts, Gli luciferase reporter luminescence; inhibition, % at 5 µM; hit rate 0.74% among 340,000;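 active = inhibition above about 55%, limit read from the data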;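 also: 0% = DMSO-treated cells and 100% = wells with medium but no cells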
UPR CHOP act = activators of apoptotic arm of unfolded protein response (CHOP). CHO-CHOP luciferase reporter, UPR activation, luminescence; percent of tunicamycin response over DMSO baseline. activation, % at 10 µM. hit rate 0.34% among 330,000;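 active = at 10 µM dose, activation of 40% or more, normalized to positive control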;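 also: 100% = tunicamycin at 10 µg/mL and 0% = DMSO alone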
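System: CHO CHOP reporter cells. Amount: 500 cells per well. Buffer or medium: F12 medium, 10% FBS. Compound dosing: one dose, 10 µM in 0.5% DMSO. Incubation: 6 h compound exposure at 37 °C after overnight seeding. Technique: Steady-Glo luciferase luminescence. Benchmarks: tunicamycin and DMSO controls.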
Jurkat NFkB inh = inhibitors of the PMA/ionomycin-induced NF-kB reporter in Jurkat cells. PMA/ionomycin-induced NF-kB luciferase reporter, luminescence. inhibition, % at 4 µM. hit rate 0.53% among 330,000; in the data active = inhibition above about 50%
UPR XBP1 act = activators of adaptive arm of unfolded protein response (XBP1); CHO-XBP1 luciferase reporter, IRE1-XBP1 UPR activation, luminescence; percent of tunicamycin response, DMSO as zero; activation, % at 20 µM; hit rate 0.33% among 330,000; AID 463104;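 active = versus positive control, 20 µM dose yields 30% or more activation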;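 also: 100% = tunicamycin at 10 µg/mL and 0% = DMSO only wells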
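Assay system: IRE1-XBP1 luciferase reporter CHO line. Input: 1000 cells/well. Buffer or medium: F12 with 10% serum. Doses: 20 µM, 1% DMSO. Times: overnight seeding at 37 °C, 6 h compound treatment at 37 °C. Technique: Steady-Glo luciferase glow luminescence, 10 min after reagent addition.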
697 NFkB inh = inhibitors of the PMA/ionomycin-induced NF-kB reporter in 697 B cells. 697 B-cell NF-kB luciferase reporter, 16 h. inhibition, % at 4 µM. hit rate 0.33% among 330,000. AID 435022; in the data active = inhibition above about 35%
CHOP inh conf = confirmation of CHOP induction inhibitors | hit rate 45% among 2,100 | CHO-CHOP promoter luciferase reporter, tunicamycin-induced, luminescence | inhibition, % at 10 µM | shares compounds with CHOP inh;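 active = mean of three repeat readings of reporter signal inhibition above a set limit, cut at about 70% in these data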;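 also: 0% = tunicamycin plus vehicle and 100% = wells lacking tunicamycin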
* marks the source's active call; other numbers are inactive results.

What do the screens show for `O=C(CNc1ccccc1F)Nc1cccc2ccccc12`?
Gli-Sufu antag: -17.3; UPR CHOP act: 1.2; Jurkat NFkB inh: -15.7; UPR XBP1 act: 0.9; 697 NFkB inh: -4.5

Results for CCOC(=O)c1[nH]c2ccc(OC)cc2c1NC(=O)/C=C/c1ccc2c(c1)OCO2 ?
CHOP inh: 102.0*; Gli-Sufu antag: 0.6; UPR CHOP act: 4.2; Jurkat NFkB inh: 10.8; UPR XBP1 act: 1.9; 697 NFkB inh: 4.6; CHOP inh conf: -16.9

What do the screens show for `O=C(Nc1ccc(Nc2ccncc2)cc1)c1ccc(Nc2ccnc3ccc([N+](=O)[O-])cc23)cc1[N+](=O)[O-]`?
CHOP inh: -54.8; Gli-Sufu antag: 1.3

How did CC(C)(C)c1cc(-c2csc(Nc3ccccc3)[n+]2Cc2ccc(C(=O)O)cc2)cc(C(C)(C)C)c1O do in these assays?
CHOP inh: 106.4*; Gli-Sufu antag: -16.1; UPR CHOP act: 0.2; Jurkat NFkB inh: -3.4; UPR XBP1 act: 11.2; 697 NFkB inh: 12.6; CHOP inh conf: 120.7*

What do the screens show for `COc1cccc2cc(/C(=N/O)c3ccc(Br)cc3)oc12`?
CHOP inh: 105.7*; Gli-Sufu antag: 3.7; UPR CHOP act: 0.2; Jurkat NFkB inh: 7.7; UPR XBP1 act: -0.9; 697 NFkB inh: -29.5; CHOP inh conf: 20.5

How did Cc1c(NC(=O)CSc2nncn2-c2ccccc2)c(=O)n(-c2ccccc2)n1C do in these assays?
Gli-Sufu antag: -6.6; UPR CHOP act: 1.3; Jurkat NFkB inh: -10.6; UPR XBP1 act: 1.1; 697 NFkB inh: -4.4

Results for Cc1ccc(C)c(N(C)C(=O)CCS(=O)(=O)c2cccc3nonc23)c1 ?
Gli-Sufu antag: -6.0; UPR CHOP act: -1.6; Jurkat NFkB inh: 1.3; UPR XBP1 act: -2.2; 697 NFkB inh: 7.7

What do the screens show for `CNc1ccc(Br)cc(C(=O)/C=C/c2ccc(Cl)cc2Cl)c1=O`?
CHOP inh: 103.2*; Gli-Sufu antag: -9.0; UPR CHOP act: 5.0; Jurkat NFkB inh: 6.5; UPR XBP1 act: -3.8; 697 NFkB inh: -11.7; CHOP inh conf: -29.8

Results for O=C(Nc1ccc([N+](=O)[O-])cc1)Nc1ccc(Cl)cc1F ?
CHOP inh: 22.7; Gli-Sufu antag: 27.9; UPR CHOP act: 2.4; Jurkat NFkB inh: -8.0; UPR XBP1 act: 4.9; 697 NFkB inh: -28.8

Results for CCc1ccc(NSc2ccccc2[N+](=O)[O-])cc1 ?
CHOP inh: 102.2*; Gli-Sufu antag: 0.7; UPR CHOP act: -0.4; Jurkat NFkB inh: 26.7; UPR XBP1 act: 1.8; 697 NFkB inh: -26.7; CHOP inh conf: 18.1

What do the screens show for `CCn1cc(C(=O)NCCc2ccc(OC)cc2)c(=O)c2ccc(C)nc21`?
Gli-Sufu antag: -15.7; UPR CHOP act: -1.0; Jurkat NFkB inh: 2.7; UPR XBP1 act: -2.9; 697 NFkB inh: -0.7

Results for COc1cc(C(=O)NCCC(C)C)ccc1OCc1ccc(Cl)cc1Cl ?
CHOP inh: 56.0; Gli-Sufu antag: 10.0; UPR CHOP act: 1.1; Jurkat NFkB inh: 4.8; UPR XBP1 act: -2.7; 697 NFkB inh: 13.8

What do the screens show for `COc1ccc(C(C[N+](=O)[O-])C2(c3ccc(OC)c(OC)c3)C(=O)c3ccccc3C2=O)cc1` (configuration not stated)?
CHOP inh: 104.0*; Gli-Sufu antag: -21.9; CHOP inh conf: -165.2

How did Cc1ccc(C(OCC(O)CNCc2ccc(F)cc2)c2ccccc2)cc1 (configuration not stated) do in these assays?
Gli-Sufu antag: -4.4; UPR CHOP act: -1.2; Jurkat NFkB inh: -5.6; UPR XBP1 act: 2.6; 697 NFkB inh: -4.0

How did Cc1cccc(N2CCN(C(=O)CS(=O)(=O)Cc3nc(-c4ccccc4F)oc3C)CC2C)c1 (configuration not stated) do in these assays?
CHOP inh: 98.4*; Gli-Sufu antag: -0.9; UPR CHOP act: -0.3; Jurkat NFkB inh: 8.9; UPR XBP1 act: -2.6; 697 NFkB inh: -18.7; CHOP inh conf: 80.1*

What do the screens show for `O=C(Nc1cccc(F)c1)Nc1ccnn1C1CCN(C(=O)c2cscn2)CC1`?
Gli-Sufu antag: -0.4; UPR CHOP act: 0.0; Jurkat NFkB inh: -8.5; UPR XBP1 act: -2.4; 697 NFkB inh: -10.3

What do the screens show for `NC(=O)CC(NC(=O)Cc1cccc2ccccc12)c1ccc(NCc2ccc(F)cc2)c([N+](=O)[O-])c1` (configuration not stated)?
CHOP inh: 105.3*; Gli-Sufu antag: 25.0; UPR CHOP act: -3.4; Jurkat NFkB inh: 3.8; UPR XBP1 act: -3.0; 697 NFkB inh: 1.2; CHOP inh conf: 108.2*

What do the screens show for `Cc1ccc(-c2csc3nc4c5ccccc5c(NCCCN(C)C)nn4c(=O)c23)cc1`?
CHOP inh: 101.5*; Gli-Sufu antag: 14.5; UPR CHOP act: 1.9; Jurkat NFkB inh: 6.7; UPR XBP1 act: 12.6; 697 NFkB inh: -15.7; CHOP inh conf: -305.2

What do the screens show for `N#CCC(=O)Nc1ccc(C(=O)OCC(=O)C23CC4CC(CC(C4)C2)C3)cc1`?
Gli-Sufu antag: -7.7; UPR CHOP act: 1.2; Jurkat NFkB inh: 0.2; UPR XBP1 act: 1.3; 697 NFkB inh: 11.6

How did COc1ccc2c(C)nc(Nc3nc(C)c(C)c(=O)[nH]3)nc2c1 do in these assays?
CHOP inh: 99.1*; Gli-Sufu antag: -58.3; UPR CHOP act: -1.4; Jurkat NFkB inh: -56.5; UPR XBP1 act: 8.3; 697 NFkB inh: -79.8; CHOP inh conf: 106.2*

How did CC1Cc2ccccc2N1S(=O)(=O)c1cccc(C(=O)N2CCCCC2)c1 (configuration not stated) do in these assays?
Gli-Sufu antag: 1.8; UPR CHOP act: -1.7; Jurkat NFkB inh: 10.9; UPR XBP1 act: -3.9; 697 NFkB inh: 3.7

How did Cc1occc1C(=O)Nc1sc2c(c1C(N)=O)CCCCC2 do in these assays?
CHOP inh: 96.2*; Gli-Sufu antag: -24.2; UPR CHOP act: 3.3; Jurkat NFkB inh: -19.9; UPR XBP1 act: 5.3; 697 NFkB inh: -20.0; CHOP inh conf: 10.6

What do the screens show for `Cc1ccc(/C=N/NC(=O)CCCOc2ccc(Cl)cc2Cl)cc1`?
CHOP inh: 99.6*; Gli-Sufu antag: -10.1; UPR CHOP act: -0.2; Jurkat NFkB inh: 43.2; UPR XBP1 act: -0.6; 697 NFkB inh: -0.6; CHOP inh conf: 105.6*

Results for CCCCNC(=S)N(C)/N=C/c1c(F)c(F)c(F)c(F)c1F ?
CHOP inh: 21.9; Gli-Sufu antag: 4.7; UPR CHOP act: -0.9; Jurkat NFkB inh: 0.9; UPR XBP1 act: -0.6; 697 NFkB inh: 1.5
